Test [1] can be described thus: Antitumor activity against human NCI60 cells after 48 hrs by SRB assay. The class given is functional. The conditions noted are these: NCI60, 48 h; for TGI: read-out: pTGI (converted). The method, boiled down: (§1)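 Run at NCI in the 60-line human tumour panel. Five concentrations at 10-fold dilutions starting from 10^-4 M, with continuous exposure for 48 h. Growth was read by sulforhodamine B protein staining. GI50 (+50% growth), TGI (0% growth) and LC50 were interpolated from the curves, and MG-MID is the arithmetic mean across all tested lines.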

The next test relates to SK-MEL-5. The test can be described thus: Antitumor activity against human SK-MEL-5 cells after 48 hrs by SRB assay. Particulars: SK-MEL-5, 48 h. In kind it is functional. The method, boiled down: as §1
On the technique in general: The SRB assay estimates cell density from bound dye.

Test [2] is described as follows: Antitumor activity against human MCF7/ADR-RES cells after 48 hrs by SRB assay. The class given is functional. Particulars: NCI/ADR-RES. In a few lines: as §1
A further test concerns UACC-257. The test can be described thus: Antitumor activity against human UACC257 cells after 48 hrs by SRB assay. In kind it is functional. The conditions noted are these: UACC-257, 48 h. The method, boiled down: as §1
The test system of a further test is MDA-MB-435. The test can be described thus: Antitumor activity against human MDA-MB-435 cells after 48 hrs by SRB assay. In kind it is functional. The conditions noted are these: MDA-MB-435, 48 h. The method, boiled down: as §1
The subject of another test is M14. The test can be described thus: Antitumor activity against human M14 cells after 48 hrs by SRB assay. In kind it is functional. Particulars: M14, 48 h. The method, boiled down:
as §1

The test system of another test is T47D. The test can be described thus: Antitumor activity against human T47D cells after 48 hrs by SRB assay. In kind it is functional. In a few lines: as §1
In the next test the test system is SK-MEL-2. The test can be described thus: Antitumor activity against human SK-MEL-2 cells after 48 hrs by SRB assay. The class given is functional. The conditions noted are these: SK-MEL-2, 48 h. The method, boiled down: as §1
Another test deals with Malme-3M. The experiment in a line: Antitumor activity against human MALME3M cells after 48 hrs by SRB assay. In kind it is functional. The method, boiled down: as §1
Another test has as its system KM12. The test can be described thus: Antitumor activity against human KM12 cells after 48 hrs by SRB assay. The class given is functional. Particulars: KM12, 48 h. The method, boiled down:
as §1

The next test relates to COLO 205. The test can be described thus: Antitumor activity against human COLO205 cells after 48 hrs by SRB assay. In kind it is functional. Particulars: COLO 205, 48 h. In a few lines: as §1
In another test the test system is K562. The test can be described thus: Antitumor activity against human K562 cells after 48 hrs by SRB assay. The class given is functional. Particulars: K562, 48 h. In a few lines:
as §1

The subject of the next test is Tru-Pr1. The test can be described thus: Effect on cell cycle in human […] cells at 10 uM after 48 hrs by FACS analysis. The class given is functional, cell-based. The method, boiled down: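 TSU-Pr1 prostate carcinoma cells (5×10^5) in exponential growth were treated for 48 h. They were then centrifuged, fixed in ice-cold 70% ethanol, treated with lysis buffer containing RNase, and stained with propidium iodide. DNA content and cell-cycle phases were read by flow cytometry.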
(In general: Flow cytometry measures light scatter and fluorescence of single cells or particles in a stream.)

In the next test the test system is Hs-578T. The test can be described thus: Antitumor activity against human HS578T cells after 48 hrs by SRB assay. In kind it is functional. The method, boiled down:
as §1

A further test deals with HT-29. The test can be described thus: Antitumor activity against human HT29 cells after 48 hrs by SRB assay. The class given is functional. Particulars: HT-29, 48 h. The method, boiled down: as §1
The next test deals with SR. The test can be described thus: Antitumor activity against human SR cells after 48 hrs by SRB assay. In kind it is functional. The method, boiled down:
as §1

The next test relates to SK-MEL-28. The test can be described thus: Antitumor activity against human SK-MEL-28 cells after 48 hrs by SRB assay. In kind it is functional. Particulars: SK-MEL-28, 48 h. In a few lines:
as §1

A further test concerns MCF7. The experiment in a line: Antitumor activity against human MCF7 cells after 48 hrs by SRB assay. The class given is functional. The conditions noted are these: MCF7, 48 h. In a few lines:
as §1

For another test, the system named is SW-620. The experiment in a line: Antitumor activity against human SW620 cells after 48 hrs by SRB assay. The conditions noted are these: SW-620, 48 h. In kind it is functional. In a few lines:
as §1

Another test has as its system MOLT-4. The experiment in a line: Antitumor activity against human MOLT4 cells after 48 hrs by SRB assay. The class given is functional. The conditions noted are these: MOLT-4, 48 h. In a few lines: as §1
For a further test, the system named is MDA-N. The test can be described thus: Antitumor activity against human MDA-N cells after 48 hrs by SRB assay. The class given is functional. The method, boiled down: as §1
The test system of another test is RPMI-8226. The test can be described thus: Antitumor activity against human RPMI8226 cells after 48 hrs by SRB assay. In kind it is functional. Particulars: RPMI-8226, 48 h. In a few lines:
as §1

A further test relates to UACC-62. The experiment in a line: Antitumor activity against human UACC62 cells after 48 hrs by SRB assay. The conditions noted are these: UACC-62, 48 h. In kind it is functional. In a few lines:
as §1

For a further test, the system named is MDA-MB-231. The test can be described thus: Antitumor activity against human MDA-MB-231 cells after 48 hrs by SRB assay. In kind it is functional. Particulars: MDA-MB-231, 48 h. The method, boiled down:
as §1

Test [3] can be described thus: Antitumor activity against human HL60(TB) cells after 48 hrs by SRB assay. In kind it is functional, HL-60(TB). Particulars: HL-60, 48 h. The method, boiled down:
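NCI 60-cell-line primary screen: five concentrations at 10-fold dilutions starting from 10^-4 M. Cells exposed to drug continuously for 48 h. Growth estimated by sulforhodamine B protein assay. GI50 is the interpolated molar concentration giving +50% growth, TGI the concentration giving 0% growth, and LC50 the concentration giving 50% net cell death.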

The next test has as its system HCT-116. The experiment in a line: Antitumor activity against human HCT116 cells after 48 hrs by SRB assay. In kind it is functional. Particulars: HCT-116, 48 h. In a few lines: as §1
For a further test, the system named is LOX IMVI. The test can be described thus: Antitumor activity against human LOXIMVI cells after 48 hrs by SRB assay. The class given is functional. In a few lines: as §1

The source made the active and inactive calls. No cut-off for these calls is given here.

With `COc1ccc2cc(CNCCCN3CCN(CCCNCc4ccc5cc(OC)ccc5c4)CC3)ccc2c1`, in test [1], the 50% growth inhibitory concentration (GI50) (commonly the concentration that inhibits growth by half) is 1100 nM, the LC50 (usually the concentration that kills 50% of the test population) is 5620 nM and the TGI is 2450 nM.

As for `COc1ccc2cc(CNCCOCCOCCNCc3ccc4cc(OC)ccc4c3)ccc2c1`, in test [1], the GI50 was 724 nM, the median lethal concentration (LC50) is 5250 nM and the TGI is 1910 nM.

For the compound `c1ccc2cc(CN3CCC(C4CCN(Cc5ccc6ccccc6c5)CC4)CC3)ccc2c1`, in test [1], the GI50 is 2880 nM, the median lethal concentration (LC50) is 25100 nM and the TGI was 8320 nM.

Regarding `c1ccc2cc(CNCCOCCOCCNCc3ccc4ccccc4c3)ccc2c1`, in test [1], the GI50 is 1700 nM, the median lethal concentration (LC50) was 10000 nM and the TGI was 3720 nM.

Turning to `c1ccc2c(CNCCCCCCCCCCCCNCc3cccc4ccccc34)cccc2c1`, in [1], the 50% growth inhibitory concentration (GI50) was 2190 nM and the TGI was 4370 nM.

`COc1ccc2cc(CNCCCCCCNCc3ccc4cc(OC)ccc4c3)ccc2c1`: in test [1], the concentration for 50% growth inhibition (GI50) is 603 nM, the LC50 is 4070 nM and the TGI is 1740 nM.

With `COc1ccc2cc(CN3CCC(C4CCN(Cc5ccc6cc(OC)ccc6c5)CC4)CC3)ccc2c1`, the GI50 with SK-MEL-5 is 1480 nM; in [1] it was 2950 nM; in [2] it was 13200 nM; with UACC-257, 2040 nM; in the test on MDA-MB-435, 1910 nM; in the test on M14 it was 2450 nM. For the same compound, the concentration for 50% growth inhibition (GI50) was 1780 nM in the test on T47D; 6460 nM with SK-MEL-2; 2290 nM in the test with Malme-3M; 3240 nM in the test with KM12; 1620 nM in the test with COLO 205; 501 nM in the test with K562. Besides, the GI50 is 10700 nM with Hs-578T; 3390 nM in the test on HT-29; 1230 nM in the test with SR; 2630 nM in the test with SK-MEL-28; 5250 nM in the test on MCF7; 3160 nM in the test with SW-620. Also, the 50% growth inhibitory concentration (GI50) is 2190 nM in the test on MOLT-4; 1700 nM with MDA-N; 1740 nM with RPMI-8226; 1910 nM in the test with UACC-62; 3310 nM with MDA-MB-231; 2630 nM in test [3]. For the same compound, the GI50 with HCT-116 was 3470 nM; with LOX IMVI, 2820 nM. Further, the TGI in [1] was 9770 nM. Further, in the test on Tru-Pr1, the outcome was inactive.

Regarding `COc1ccc2cc(CNCCCCCCCCCCCCNCc3ccc4cc(OC)ccc4c3)ccc2c1`, in [1], the GI50 was 15500 nM, the 50% lethal concentration (LC50) was 55000 nM and the TGI is 29500 nM.

For `c1ccc2c(CNCCCN3CCN(CCCNCc4cccc5ccccc45)CC3)cccc2c1`, in [1], the GI50 is 6610 nM, the LC50 was 43700 nM and the TGI was 19500 nM.

In the case of `O=C1c2c(O)ccc(O)c2C(=O)c2c(NCCNCCO)ccc(NCCNCCO)c21` [MITOXANTRONE], in test [1], it took 47.9 nM to inhibit growth by half (GI50) and the TGI is 692 nM.

As for `c1ccc2c(CNCCCCCCNCc3cccc4ccccc34)cccc2c1`, in test [1], the GI50 was 5370 nM, the median lethal concentration (LC50) was 29500 nM and the TGI was 12300 nM.

Take `COc1cc(NS(C)(=O)=O)ccc1Nc1c2ccccc2nc2ccccc12` [AMSACRINE]: in [1], the GI50 was 229 nM and the TGI was 3390 nM.

With `c1ccc2c(CN3CCC(C4CCN(Cc5cccc6ccccc56)CC4)CC3)cccc2c1`, in test [1], the GI50 was 1950 nM, the LC50 is 9550 nM and the TGI is 4270 nM.

With `c1ccc2c(CNCCCCCCCCNCc3cccc4ccccc34)cccc2c1`, in test [1], the GI50 is 2400 nM and the TGI is 5250 nM.

Regarding `COc1ccc2cc(CNCCCCCCCCNCc3ccc4cc(OC)ccc4c3)ccc2c1`, in [1], growth was halved (GI50) at 1150 nM, the 50% lethal concentration (LC50) is 6310 nM and the TGI was 2400 nM.

Source of the values: ChEMBL document CHEMBL1140056, “Design, synthesis, and antitumor activity of new bis-aminomethylnaphthalenes” (2008).
